Converted amounts (≈) assume the structure as drawn. The source made the active and inactive calls. The calls are words filed in the database; no cut-off is given here.
Legend:
Human alphaherpesvirus 1 [1] = experiment: Antiviral activity against Herpes simplex virus 1 assessed as plaque reduction at 1.71 x 10^-5 M by cell-based assay relative to vidarabine; type: functional
In short: (§1)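 HSV-1 plaque-reduction assay by the Hsiung–Melnick procedure. Challenge was 125-300 plaque-forming units. An ara-A control was run alongside each sample at the same molar concentration with an identical virus challenge. Data were confirmed by duplicate assay (±10%).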

[2] = Aqueous solubility of the compound at pH 7; type: physicochemical
Adenosine deaminase = target: T1, Adenosine deaminase (Bos taurus, UniProt P56658); experiment: Activity of calf mucosal adenosine deaminase assessed as enzyme-mediated drug metabolism by liquid chromatographic analysis; type: ADME; settings: cattle
T1 sequence (P56658 whole entry): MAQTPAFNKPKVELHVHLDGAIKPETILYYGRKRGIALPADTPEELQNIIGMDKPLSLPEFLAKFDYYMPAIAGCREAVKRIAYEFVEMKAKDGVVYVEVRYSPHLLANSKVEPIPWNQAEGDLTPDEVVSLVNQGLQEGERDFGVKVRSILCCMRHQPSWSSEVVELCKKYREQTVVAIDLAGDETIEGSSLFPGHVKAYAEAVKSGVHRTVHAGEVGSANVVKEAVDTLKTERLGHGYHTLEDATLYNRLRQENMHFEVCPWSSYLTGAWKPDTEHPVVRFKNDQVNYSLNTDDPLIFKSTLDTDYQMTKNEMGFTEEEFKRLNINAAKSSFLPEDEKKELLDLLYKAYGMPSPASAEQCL
In short: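 Drug exposed to the deaminase, with enzyme level also raised 10- and 100-fold. Reaction mixtures analysed by reverse-phase C18 LC (aqueous acetonitrile eluent, 254-nm UV detection) for unchanged substrate.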

Human alphaherpesvirus 1 [3] = experiment: Antiviral activity against Herpes simplex virus 1 assessed as plaque reduction at 0.17 x 10^-5 M by cell-based assay relative to control; type: functional; in short: as §1
Human alphaherpesvirus 1 [4] = experiment: Antiviral activity against Herpes simplex virus 1 assessed as plaque reduction at 0.17 x 10^-5 M by cell-based assay relative to vidarabine; type: functional; in short: as §1
Human alphaherpesvirus 1 [5] = experiment: Antiviral activity against Herpes simplex virus 1 assessed as plaque reduction at 1.67 x 10^-5 M by cell-based assay relative to control; type: functional; in short: as §1
Human alphaherpesvirus 1 [6] = experiment: Antiviral activity against Herpes simplex virus 1 assessed as plaque reduction at 1.67 x 10^-5 M by cell-based assay relative to vidarabine; type: functional; in short: as §1
Human alphaherpesvirus 1 [7] = experiment: Antiviral activity against Herpes simplex virus 1 assessed as plaque reduction at 0.18 x 10^-5 M by cell-based assay relative to vidarabine; type: functional; in short: as §1
Human alphaherpesvirus 1 [8] = experiment: Antiviral activity against Herpes simplex virus 1 assessed as plaque reduction at 0.18 x 10^-5 M by cell-based assay relative to control; type: functional; in short: as §1
Human alphaherpesvirus 1 [9] = experiment: Antiviral activity against Herpes simplex virus 1 assessed as plaque reduction at 1.76 x 10^-5 M by cell-based assay relative to control; type: functional; in short: as §1
Human alphaherpesvirus 1 [10] = experiment: Antiviral activity against Herpes simplex virus 1 assessed as plaque reduction at 1.76 x 10^-5 M by cell-based assay relative to vidarabine; type: functional; in short: as §1
Human alphaherpesvirus 1 [11] = experiment: Antiviral activity against Herpes simplex virus 1 assessed as plaque reduction at 5.47 x 10^-5 M by cell-based assay relative to vidarabine; type: functional; in short: as §1
Human alphaherpesvirus 2 [12] = experiment: Antiviral activity against Herpes simplex virus 2 Magill infected in guinea pig assessed as prevention of death at 3% compound concentration treated intravaginally bid for 4 days measured on day 16 post-infection; type: functional, organism-based
In short: (§2)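 Animals were infected intravaginally with 1 × 10^2.82 PFU in 0.1 mL. Drug ointments were given intravaginally starting 4 h postinfection, then twice daily for 4 days, filling the vagina. Clinical signs were scored as animals positive/infected. Cure meant no symptoms, or symptoms healed by day 16 postinfection; it was reported as cured/infected.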

Cavia porcellus = species: Cavia porcellus; experiment: Toxicity in albino guinea pig assessed as occurrence of irritation at 3% compound concentration treated intravaginally bid for 4 days; type: organism-based; settings: in vivo, other, 96 h
Human alphaherpesvirus 2 [13] = experiment: Antiviral activity against Herpes simplex virus 2 Magill infected in guinea pig assessed as prevention of paralysis at 3% compound concentration treated intravaginally bid for 4 days measured on day 16 post-infection; type: functional, organism-based; in short: as §2
Human alphaherpesvirus 2 [14] = experiment: Antiviral activity against Herpes simplex virus 2 Magill infected in guinea pig assessed as cured animal at 3% compound concentration treated intravaginally bid for 4 days measured on day 16 post-infection; type: functional, organism-based; in short: as §2
Human alphaherpesvirus 2 [15] = experiment: Antiviral activity against Herpes simplex virus 2 Magill infected in guinea pig assessed as prevention of vulvo-vaginal swelling at 3% compound concentration treated intravaginally bid for 4 days measured on day 16 post-infection; type: functional, organism-based; in short: as §2
Human alphaherpesvirus 1 [16] = experiment: Antiviral activity against Herpes simplex virus 1 assessed as plaque reduction at 1.75 x 10^-5 M by cell-based assay relative to vidarabine; type: functional; in short: as §1
Human alphaherpesvirus 2 [17] = experiment: Antiviral activity against Herpes simplex virus 2 Magill infected in guinea pig assessed as prevention of vaginal discharge at 3% compound concentration treated intravaginally bid for 4 days measured on day 16 post-infection; type: functional, organism-based; in short: as §2
Human alphaherpesvirus 1 [18] = experiment: Antiviral activity against Herpes simplex virus 1 assessed as plaque reduction at 1.75 x 10^-5 M by cell-based assay relative to control; type: functional; in short: as §1
Human alphaherpesvirus 2 [19] = experiment: Antiviral activity against Herpes simplex virus 2 Magill infected in guinea pig assessed as prevention of vesiculation of labia and vulva at 3% compound concentration treated intravaginally bid for 4 days measured on day 16 post-infection; type: functional, organism-based; in short: as §2
Human alphaherpesvirus 2 [20] = experiment: Antiviral activity against Herpes simplex virus 2 Magill infected in guinea pig assessed as prevention of inflammation at 3% compound concentration treated intravaginally bid for 4 days measured on day 16 post-infection; type: functional, organism-based; in short: as §2

Row | solubility ([2]; buffer) | Stability (Adenosine deaminase) | solubility ([2]; aqueous, read-out: solubility) | SMILES | inhibition at 1.8 µM (Human alphaherpesvirus 1 [7]) | inhibition at 1.8 µM (Human alphaherpesvirus 1 [8]) | inhibition at 17.6 µM (Human alphaherpesvirus 1 [10]) | also measured
1 | soluble | Unstable | – | CC(=O)O[C@H]1[C@H](O)[C@H](n2cnc3c(N)ncnc32)O[C@@H]1CO | – | – | – | inhibition at 17.1 µM (Human alphaherpesvirus 1 [1]): 87%; inhibition at 1.7 µM (Human alphaherpesvirus 1 [3]): 9%; inhibition at 1.7 µM (Human alphaherpesvirus 1 [4]): 36%
2 | soluble | Unstable | – | CCC(=O)O[C@H]1[C@H](O)[C@H](n2cnc3c(N)ncnc32)O[C@@H]1CO | 36% | 5% | 87% | inhibition at 17.6 µM (Human alphaherpesvirus 1 [9]): 80%
3 | – | Stable | 33000 µg/mL (≈ 93.9 mM) | CC(=O)O[C@H]1[C@H](OC(C)=O)[C@@H](CO)O[C@H]1n1cnc2c(N)ncnc21 | 40% | 0% | – | Activity (Human alphaherpesvirus 2 [12]): Active; Activity (Cavia porcellus): Non-toxic; Activity (Human alphaherpesvirus 2 [13]): Active; Activity (Human alphaherpesvirus 2 [14]): Active; Activity (Human alphaherpesvirus 2 [15]): Active; inhibition at 17.5 µM (Human alphaherpesvirus 1 [16]): 100%; Activity (Human alphaherpesvirus 2 [17]): Active; inhibition at 17.5 µM (Human alphaherpesvirus 1 [18]): 68%; Activity (Human alphaherpesvirus 2 [19]): Active; Activity (Human alphaherpesvirus 2 [20]): Active

Second part, the molecule before the results:

Row | SMILES | solubility ([2]; buffer) | Stability (Adenosine deaminase) | solubility ([2]; aqueous, read-out: solubility) | inhibition at 1.8 µM (Human alphaherpesvirus 1 [7]) | inhibition at 1.8 µM (Human alphaherpesvirus 1 [8]) | inhibition at 17.6 µM (Human alphaherpesvirus 1 [10]) | also measured
4 | CC(C)(C)C(=O)OC[C@H]1O[C@@H](n2cnc3c(N)ncnc32)[C@@H](O)[C@@H]1OC(=O)C(C)(C)C | – | Stable | < 10 µg/mL | – | – | – | inhibition at 16.7 µM (Human alphaherpesvirus 1 [5]): 0%; inhibition at 16.7 µM (Human alphaherpesvirus 1 [6]): 100%
5 | Nc1ncnc2c1ncn2[C@@H]1O[C@H](CO)[C@@H](OC(=O)c2ccccc2)[C@@H]1OC(=O)c1ccccc1 | – | Stable | < 10 µg/mL | – | – | – | inhibition at 54.7 µM (Human alphaherpesvirus 1 [11]): 100%
6 | CCC(=O)O[C@H]1[C@H](O)[C@@H](CO)O[C@H]1n1cnc2c(N)ncnc21 | soluble | Stable | – | 36% | 4% | 88% | inhibition at 17.6 µM (Human alphaherpesvirus 1 [9]): 35%
7 | CCC(=O)OC[C@H]1O[C@@H](n2cnc3c(N)ncnc32)[C@@H](O)[C@@H]1OC(=O)CC | – | Stable | 2300 µg/mL (≈ 6.06 mM) | 23% | 0% | 76% | –

From ChEMBL document CHEMBL3228031, “Prodrugs of 9-(beta-D-arabinofuranosyl)adenine 2. Synthesis and evaluation of a number of 2',3'- and 3',5'-di-O-acyl derivatives” (J Med Chem, 1979)
